Screening data (PubChem)
Hits are enriched below; roughly 3.7% of the tested compounds scored in any of these assays.
KCNQ1 act = potentiators or activators of KCNQ1 channel, primary screen, cell-based, thallium flux, high-throughput; Potassium voltage-gated channel subfamily KQT member 1 (Homo sapiens), P51787; CHO-K1 KCNQ1, thallium flux FluxOR fluorescence; hits give high values; B-score at 10 µM; hit rate 0.35% among 310,000; AID 2648, 2010;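 active means fluorescence ratio B-score, a plate-corrected score, at least three library SD, with initial intensity B-score within 5 SD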
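assay system = KCNQ1-transfected CHO-K1 cells | medium = assay buffer with matched DMSO | probe or stimulus = depolarizing K+/Tl+ stimulus, K2SO4 and Tl2SO4 each 12.5 mM in 5x stock | dosing = single dose | incubation = dye 90 min, compound 20 min, room temperature | detection = kinetic FluxOR fluorescence, 10 s baseline plus 110 s post-stimulus | evaluation = ratio B score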
KCNK3 inh = human KCNK3 channel inhibitors, primary screen, CHO cells, FluxOR thallium flux, B-score; Potassium channel subfamily K member 3 (Homo sapiens), O14649; FluxOR fluorescence; hits give low values; B-score at 10 µM; hit rate 0.84% among 340,000; AID 602410, 2012;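 active means B-score under library mean minus 4 SD, starting fluorescence ratio at most library mean plus 5 SD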;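 further: more negative B-score means stronger inhibition of thallium flux through KCNK3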
Target sequence (O14649 whole entry, looked up): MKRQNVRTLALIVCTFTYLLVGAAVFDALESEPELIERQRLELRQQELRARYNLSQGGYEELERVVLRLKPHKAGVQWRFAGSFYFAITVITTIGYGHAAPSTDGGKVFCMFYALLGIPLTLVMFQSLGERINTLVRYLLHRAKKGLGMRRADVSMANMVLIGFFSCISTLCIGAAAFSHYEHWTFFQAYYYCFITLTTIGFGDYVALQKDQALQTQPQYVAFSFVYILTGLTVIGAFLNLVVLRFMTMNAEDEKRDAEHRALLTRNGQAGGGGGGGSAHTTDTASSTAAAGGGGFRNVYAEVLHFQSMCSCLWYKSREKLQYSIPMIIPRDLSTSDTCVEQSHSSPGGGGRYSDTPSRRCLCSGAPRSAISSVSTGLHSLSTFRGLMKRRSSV
Kir21 block = inhibitors of mouse Kir2.1 inward-rectifier potassium channel; HEK293-Kir2.1, FluxOR thallium flux fluorescence; hits give low values; B-score at 10 µM; hit rate 0.85% among 310,000; AID 1672, 2009;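 active means fluorescence ratio B-score at or below minus 3 SD of library scores, with starting-brightness B-score within 2 SD, cut at about -4.2 in these data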;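 further: channel flux triggered by added potassium and thallium sulfate stimulus; B-score of peak minus minimum fluorescence over baseline after thallium stimulus; more negative B-score means stronger Kir2.1 block with less thallium influx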
hERG protect = hERG rescue from dofetilide block, primary screen, cell-based, CHO-hERG, FluxOR thallium flux, dofetilide IC70 | activation (rescue from dofetilide block), less the hit threshold, % at 10 µM | Voltage-gated inwardly rectifying potassium channel KCNH2 (Homo sapiens), Q12809 | dofetilide IC70 present | hit rate 0.51% among 310,000;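 active means activation above the mean of controls blocked by dofetilide plus 5 SD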;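 further: thallium influx through hERG after potassium depolarization seen as dye fluorescence rise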
KCNQ1 inh = inhibitors of human KCNQ1 channel, primary screen, cell-based, thallium flux, high-throughput; B-score at 10 µM; CHO-K1 KCNQ1, FluxOR thallium flux fluorescence; hits give high values; Potassium voltage-gated channel subfamily KQT member 1 (Homo sapiens), P51787; AID 2642, 2010; hit rate 1.3% among 310,000;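 active means compounds whose thallium flux B-score, printed positive for inhibition, exceeds three library SD while starting fluorescence stays within three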;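 further: channel opened by potassium depolarization with thallium stimulus after 20 min compound exposure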
KCNK9 block = KCNK9 potassium channel inhibitors, primary screen, HEK293 cells, thallium flux. Potassium channel subfamily K member 9 (Homo sapiens), Q9NPC2. FluxOR thallium flux fluorescence; hits give low values. B-score at 10 µM. hit rate 1.2% among 310,000. AID 488922, 2010;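 active means ratio B-score over 3 SD below the library mean, with starting fluorescence within 5 SD of its mean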;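 further: negative B-score means less thallium flux so channel inhibition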
KCNK9 inh conf = KCNK9 potassium channel inhibitors, confirmation, HEK293 cells, thallium flux, duplicate | shares compounds with KCNK9 block | FluxOR thallium flux fluorescence | inhibition, % at 10 µM | hit rate 43% among 4,900 | AID 492992, 2010;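 active means thallium signal inhibited by more than 5 SD of the compound-free buffer control wells, on both duplicate plates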;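 further: 0% = assay buffer control wells without compound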
Kir2-1 spec = mouse Kir2.1 channel inhibition, confirmation, selectivity assay for KCNK9 modulator project, cell-based, HEK293, thallium flux; shares compounds with KCNK9 block; Kir2.1 cells, FluxOR thallium flux fluorescence; inhibition, % at 10 µM; hit rate 4% among 4,900; AID 492993, 2010;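 active means thallium signal drop more than 5 SD beyond the mean of the no-compound control wells, seen in both duplicate plates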;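 further: signal is fluorescence rise after thallium addition divided by baseline fluorescence; plate controls were assay buffer only for no effect and full block by chlorpromazine control for full effect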
HEK293 Tl ctr = thallium flux in non-induced HEK293 cells, confirmation, counter-screen for KCNK9 inhibitor project, cell-based, second counter screen, non-induced KCNK9-HEK293. shares compounds with KCNK9 block. FluxOR thallium flux. inhibition, % at 10 µM. hit rate 40% among 4,900. AID 492997, 2010;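 active means thallium signal drop beyond 5 SD of the untreated control mean, on both duplicate plates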;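 further: plate controls were buffer only IC0 wells for no effect and SID17386958 at its maximal inhibitory level for full effect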
Starred values were filed as active, the others as inactive; i = inactive; . = no result given.

SMILES	KCNQ1 act	KCNK3 inh	Kir21 block	hERG protect	KCNQ1 inh	KCNK9 block	KCNK9 inh conf	Kir2-1 spec	HEK293 Tl ctr
COc1ccc(CNC(=O)CN=C2NC(=O)C(c3ccccc3)(c3ccccc3)N2)cc1	i	i	-0.26	-6	i	i	.	.	.
COc1ccccc1C/C(N)=N/OC(=O)COc1cccc2ccccc12	i	i	-1.4	-12	i	i	i	i	i
C=CCN(c1ccc(Br)cc1C(=O)OC)S(C)(=O)=O	.	i	.	.	.	.	.	.	.
COc1ccc(OCCOCCOc2ccc(C)cc2[N+](=O)[O-])cc1	i	i	-0.02	-6	i	i	.	.	.
CN(C)CC/C=C1/c2ccc(F)cc2Sc2ccc(Cl)cc21	i	i	-6.9*	-18	i	i	i	50%*	i
Cc1ccc(-c2[nH]c3ccccc3c2SCCNC(=O)c2cc3ccccc3oc2=O)cc1	i	i	0.29	-12	6*	i	i	i	i
COC(=O)COC(=O)c1ccccc1NC(=O)c1ccccc1	i	i	0	-3	i	i	.	.	.
O=C(NCc1ccccc1)c1ccc(C(=O)N(C2CCCCC2)C2CCCCC2)cc1	i	i	0.98	-3	i	-8.9*	i	i	32%*
CC(/C=C1\SC(=S)N(C(C(=O)O)C(C)C)C1=O)=C\c1ccccc1 (configuration not stated)	i	i	2.4	-15	i	i	i	i	i
COc1ccccc1-n1cnnc1SCC(=O)Nc1cccc(S(=O)(=O)N2CCCCC2)c1	i	.	-0.52	-10	i	i	.	.	.
COCCN1C(=O)Cc2c1nc(N)c1c(N)nc(N3CCN(c4ccc(F)cc4)CC3)c(C#N)c21	i	i	0.4	-15	i	i	.	.	.
COc1ccc(CCN(C)C(=O)COc2ccc(C(=O)c3ccccc3)cc2)cc1OC	i	i	3.2	-10	i	i	.	.	.
Cc1ccc(-c2csc3ncnc(SCC(=O)NCc4ccc5c(c4)OCO5)c23)cc1	i	i	0.58	-3	i	i	.	.	.
Cc1cccc(NCN2C(=O)c3ccncc3C2=O)n1	i	i	-0.41	-6	i	i	i	i	i
COc1cccc(SCc2noc(C(=O)NCCC(C)C)c2C(=O)NCCC(C)C)c1	i	i	-0.67	-13	i	i	i	i	i
COc1ccc(-c2ocnc2C(=O)NCc2nn(-c3ccccc3)nc2C)cc1	i	i	1.1	-12	i	i	i	i	i
Cc1ccn(CCC(=O)Nc2ccc(-c3ccno3)cc2)n1	i	i	-0.19	-4	i	i	.	.	.
COc1cccc(C(=O)NCC(C)(C)SCc2ccc(F)cc2)c1	i	i	0.37	-6	i	i	i	i	i
CCCCOC(=O)Cn1c(-c2ccccc2)nc2ccccc2c1=O	i	i	1.2	-7	i	-11*	56%*	i	52%*
Cc1cccc(/C=C2/C(=O)/C(=C/c3ccccc3C)C3CCC2N3C)c1 (configuration not stated)	i	i	-0.84	-8	i	i	i	i	i
COc1cccc(NC(=O)c2cccs2)c1	i	i	-0.16	-9	i	i	.	.	.
CCCOc1ccc(-c2c(=O)n(O)c3ccccc3[n+]2[O-])cc1	i	i	-0.8	28*	i	-8.9*	i	i	i
COC(=O)c1sc(-c2ccc(C(C)(C)C)cc2)cc1NC(=O)c1ccccc1C(=O)O	i	i	0.02	-26	i	i	i	i	i
COc1ccc(O)c(CN2CCCC(C(=O)Nc3cccc(-n4cccn4)c3)C2)c1 (configuration not stated)	i	i	-1.8	-10	i	i	.	.	.
COc1cc(NC(=O)COc2cccc(C)c2C)ccc1NC(=O)c1ccco1	i	i	1.1	-9	i	i	.	.	.
SMILES	KCNQ1 act	KCNK3 inh	Kir21 block	hERG protect	KCNQ1 inh	KCNK9 block	KCNK9 inh conf	Kir2-1 spec	HEK293 Tl ctr
CCCCOn1c(C)c(C(=O)OCC)c2c3no[n+]([O-])c3ccc21	i	i	1.2	-1	i	i	.	.	.
COC(=O)Nc1ccc(S(=O)(=O)N2CCCC(C(=O)N3CCC(C)CC3)C2)cc1 (configuration not stated)	i	i	-0.24	-6	i	i	.	.	.
CN1CCN(S(=O)(=O)c2ccc3c(c2)CC(=O)N3C)CC1	i	i	3	-7	i	-10*	35%*	i	i
CC(O)CNc1nc2sc3c(c2c(=O)n1CCc1ccccc1)CCCCC3 (configuration not stated)	i	i	-0.97	-12	i	i	i	i	i
CN1CCC(OC(=O)COc2ccccc2)CC1	i	i	-0.4	-4	i	i	.	.	.
COc1ccc(-c2cc(=O)n(-c3ccc([N+](=O)[O-])cc3)[nH]2)cc1	i	i	-0.4	-11	i	i	i	i	i
CC(C)(C)c1ccc(/C=N/NC(=S)NC2CCCCC2)cc1	i	i	0.5	-7	i	i	i	i	i
CC(=O)Nn1cnc2c(c1=O)C1(CCCC1)Cc1ccccc1-2	.	i	.	.	.	.	.	.	.
CCOC(=O)C1=NN(C(=O)COc2ccccc2)C(O)(c2ccc(Br)cc2)C1 (configuration not stated)	i	i	0.05	1	i	-11*	i	i	i
CCOc1ccc(NC2=C(Cl)C(=O)N(C3CCCCC3)C2=O)cc1	i	i	0.45	-4	i	i	.	.	.
O=C1CC(N(CCc2ccccc2)C(=S)Nc2cc(Cl)ccc2Cl)C(=O)N1c1c(Cl)cccc1Cl (configuration not stated)	i	i	1	-4	i	-9.6*	42%*	i	i
